HIV Env fusion: inhibitors of HIV Env-mediated cell fusion | inhibition, % at 12.3 µM | HeLa-JRFL Env/CEM21 cell fusion, luciferase | 360,000 compounds, 1.1% hits;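 active = mean replicate inhibition score of at least 50 and every replicate individually at or above 50; inconclusive = only one of the two criteria met; inactive = mean below 50 and not all replicates reaching 50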;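 note: 0% = plate neutral controls and 100% = maraviroc near 300 nM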
PvdQ inh: P. aeruginosa PvdQ acylase inhibition. 340,000 compounds, 0.063% hits. purified PvdQ acylase, fluorescence plate reader. inhibition, % at 10 µM; in the data active = inhibition above about 30%, passing the limit was not always enough; inconclusive = no clear call, values can overlap the other calls;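 note: 0% = vehicle neutral wells and 100% = reference inhibitor wells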
rRNA inh HTS: selective bacterial rRNA inhibition in E. coli. E. coli WT GFP vs humanized-ribosome RFP mutants, fluorescence, 24 h; active compounds read low; DMSO median 0, no signal -100. GFP signal change (wild-type ribosome), % (concentration not given with the values). 350,000 compounds, 1.6% hits. AID 720706;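 active = significant combined selectivity score with lowered wild-type GFP, culture density cut under 30%, mutant RFP and density less affected; inactive = any of these conditions unmet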
ERp5 block: blocks human ERp5 reductase activity on insulin; ERp5 insulin aggregation, absorbance 650 nm, 90 min; inhibition, % at 9.99 µM; 350,000 compounds, 0.05% hits;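 active = mean replicate inhibition above about 25%, with every replicate also reaching it, limit read from the data, passing the limit was not always enough; inconclusive = only one of those two criteria met; inactive = neither criterion met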
FN deposition inh: fibronectin deposition inhibition. inhibition, % at 12.6 µM. AID 743247. 350,000 compounds, 0.086% hits. AH1F fibroblasts, Alexa488-fibronectin deposition fluorescence, overnight;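 active = mean inhibition across replicates of 30% or more, regardless of how many single replicates reach that level; inconclusive = mean under 30% yet at least half of replicates reach 30%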;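 note: positive control wells lacked labelled fibronectin entirely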
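Schedule: 1 h cell adhesion before compound, then overnight fibronectin incubation; test system: AH1F fibroblast monolayer depositing Alexa488-labelled fibronectin into matrix; quantity: 10000 AH1F cells per well; probe or stimulus: fluorescent fibronectin at 24 nM final; signal: fluorescence, ex 485 nm, em 525 nm; evaluation: percent inhibition as loss of matrix-bound fibronectin fluorescence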
PDI turbidity: blocks human protein disulfide isomerase activity; P07237; PDI insulin aggregation turbidity, A650, 90 min; inhibition, % at 10 µM; 350,000 compounds, 0.052% hits;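 active = mean inhibition across replicates of 30% or more, whatever share of single replicates reach that level; inconclusive = mean inhibition below 30% while every single replicate reaches 30%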
Target sequence (P07237 whole entry, looked up): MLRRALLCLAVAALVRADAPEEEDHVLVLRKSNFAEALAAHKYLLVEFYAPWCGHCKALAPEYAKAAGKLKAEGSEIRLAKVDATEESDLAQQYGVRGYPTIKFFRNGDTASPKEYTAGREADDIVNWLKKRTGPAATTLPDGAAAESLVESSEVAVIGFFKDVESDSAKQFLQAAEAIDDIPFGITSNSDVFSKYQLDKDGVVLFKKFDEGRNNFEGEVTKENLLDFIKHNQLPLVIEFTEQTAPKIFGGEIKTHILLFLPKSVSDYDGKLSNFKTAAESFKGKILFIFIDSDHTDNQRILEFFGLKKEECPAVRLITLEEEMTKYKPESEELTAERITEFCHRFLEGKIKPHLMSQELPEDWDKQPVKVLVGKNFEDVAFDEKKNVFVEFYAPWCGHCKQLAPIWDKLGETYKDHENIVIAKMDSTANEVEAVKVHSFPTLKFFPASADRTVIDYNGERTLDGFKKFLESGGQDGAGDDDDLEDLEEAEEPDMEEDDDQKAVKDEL
An asterisk follows results filed as active; [ ] = another dose, or the depositor's remark. This is a sample that favours compounds with a hit; in the whole collection about 2.2% have one here.

Screening Cc1ccccc1-c1cnc2c(c1)C(=O)N([C@@H](C)CO)C[C@@H](C)[C@@H](CN(C)C(=O)c1ccccc1)O2 returned HIV Env fusion 15[16.7 µM], rRNA inh HTS 1 and FN deposition inh -4.
For Cc1noc(C)c1S(=O)(=O)N(C)C[C@@H]1Oc2ccc(NC(=O)Cc3ccccc3)cc2CC(=O)N([C@H](C)CO)C[C@@H]1C the results were HIV Env fusion 65*[16.7 µM] and rRNA inh HTS 5.
`COc1ccc2c3c([nH]c2c1)[C@H](CO)N(C(=O)CN(C)C)CC31CCN(CC2CCCC2)CC1` gave rRNA inh HTS 6 and ERp5 block 74*.
Screening O=C(C[C@H]1C[C@@H]2c3cc(NS(=O)(=O)c4ccc(F)cc4)ccc3O[C@@H]2[C@@H](CO)O1)NCc1ccc(-c2ccccc2)cc1 returned HIV Env fusion 71*[16.7 µM], rRNA inh HTS -6, ERp5 block 6 and FN deposition inh 3.
O=C(CN1C(=O)NC2(CCOc3ccccc32)C1=O)c1ccc(Cl)s1 (configuration not stated) was read as HIV Env fusion 0, PvdQ inh -13, rRNA inh HTS -32*, ERp5 block 3, FN deposition inh -6 and PDI turbidity 0.
For CCOC(=O)N1CCN(C(=O)COc2cccc3c2CCN(Cc2ccc(F)cc2)C3=O)CC1 the results were HIV Env fusion 57*, PvdQ inh -5, FN deposition inh 12 and PDI turbidity -7.
For Cc1ccc(-n2cccn2)c([C@@H]2C[C@H]3CN(C)C(=O)[C@]34CCCN24)c1 the results were HIV Env fusion 14, PvdQ inh -11, rRNA inh HTS 7, ERp5 block 0, FN deposition inh -2 and PDI turbidity -1.
COc1ccc(NC(=O)c2cc(CC(C)C)nc3ccccc23)cc1 was read as HIV Env fusion 78*, PvdQ inh -28, rRNA inh HTS -7, ERp5 block 1, FN deposition inh -4 and PDI turbidity -1.
For C[C@@H](NC(=O)C[C@H]1C[C@@H]2c3cc(NS(=O)(=O)c4ccc(F)cc4)ccc3O[C@@H]2[C@H](CO)O1)c1ccccc1 the results were HIV Env fusion 86*[16.7 µM], rRNA inh HTS -5, ERp5 block -2 and FN deposition inh -7.
CC(=O)c1cnc2c(-c3ccccc3)c(C(F)(F)F)nn2c1C was read as HIV Env fusion -38, PvdQ inh 3, ERp5 block 6, FN deposition inh 10 and PDI turbidity 2.
`CCC1(C)Cc2ccccc2-c2nc(NCCCO)[nH]c(=O)c21` (configuration not stated) gave HIV Env fusion 10, PvdQ inh -14, rRNA inh HTS -28*, ERp5 block 6, FN deposition inh 5 and PDI turbidity -5.
COC(=O)[C@]12C[C@H](CC(=O)NCc3cccc4ccccc34)C(=O)N(CCC3=CCCCC3)C1=C[C@H](C(C)(C)C)O[C@@H]2C was read as HIV Env fusion 87*, rRNA inh HTS 20, ERp5 block 4 and FN deposition inh -7.
`Cc1cc(N2C(=O)C(O)=C(C(=O)c3ccc(C)o3)C2c2cccc(Cl)c2)no1` (configuration not stated) gave HIV Env fusion inconclusive, rRNA inh HTS -14, ERp5 block 12, FN deposition inh 8 and PDI turbidity -4.
`Cc1ccc(Cn2ncc3c(N4CCN(c5ccc(C)cc5)CC4)ncnc32)cc1` gave HIV Env fusion 91*, PvdQ inh -10, FN deposition inh -2 and PDI turbidity -4.
COc1ccc(S(=O)(=O)Nc2cccc3c2O[C@H](CN(C)C)[C@H](C)CN([C@H](C)CO)C3=O)cc1 was read as rRNA inh HTS -2 and ERp5 block -4.
`COc1ccc([C@H]2CC(=O)c3c(O)cc(O)cc3O2)cc1O` gave HIV Env fusion -2, PvdQ inh -12, rRNA inh HTS -23*, ERp5 block 2, FN deposition inh 6 and PDI turbidity 7.
CC(=O)C1=C(C)N(Cc2ccc(Cl)cc2)C(=S)NC1c1ccc(Cl)cc1 (configuration not stated) was read as HIV Env fusion 60*, rRNA inh HTS 4, ERp5 block -3 and FN deposition inh 8.
`O=C(C[C@H]1C[C@H]2c3cc(NS(=O)(=O)c4ccc(F)cc4)ccc3O[C@H]2[C@@H](CO)O1)NCc1ccccc1F` gave HIV Env fusion 83*[16.7 µM], rRNA inh HTS -5, ERp5 block 0 and FN deposition inh 6.
For CO[C@@H](CN(C)S(=O)(=O)c1cccc(Cl)c1)[C@@H](C)CN([C@@H](C)CO)S(=O)(=O)c1cccc(Cl)c1 the results were rRNA inh HTS -9, ERp5 block -2 and FN deposition inh -2.
Screening Cc1ccc(S(=O)(=O)Nc2ccc3c(c2)C(=O)N([C@H](C)CO)C[C@@H](C)[C@@H](CN(C)Cc2ccc(-c4ccccc4)cc2)O3)cc1 returned HIV Env fusion 60*[16.7 µM], rRNA inh HTS 0 and ERp5 block 21.
`C[C@H](NC(=O)C[C@H]1CC[C@H](NC(=O)C2CCC2)[C@H](CO)O1)c1ccccc1` gave HIV Env fusion -14[16.7 µM], rRNA inh HTS 3 and ERp5 block 1.
Screening CCCCOC(=O)C1CN(c2ccccc2)N=C1C(C)=O (configuration not stated) returned HIV Env fusion 9, PvdQ inh -18, rRNA inh HTS -32*, ERp5 block -3, FN deposition inh -3 and PDI turbidity 3.
For Cc1noc(C)c1NC(=O)Nc1ccc2c(c1)C(=O)N([C@@H](C)CO)C[C@H](C)[C@H](CN(C)C)OCCCC[C@@H](C)O2 the results were HIV Env fusion 10[16.7 µM], rRNA inh HTS 4 and ERp5 block -2.
For CCCNC(=O)C[C@H]1CC[C@H]2[C@@H](COC[C@H](O)CN2C(=O)C2CCOCC2)O1 the results were rRNA inh HTS 4, ERp5 block 1 and FN deposition inh -6.
Screening CN1C(=O)c2cc(NC(=O)c3cccc(F)c3)ccc2OC[C@H]2O[C@H](CC(=O)NCc3ccccc3)CC[C@H]21 returned HIV Env fusion inconclusive, rRNA inh HTS -5 and FN deposition inh -17.
C[C@H]1CN([C@@H](C)CO)S(=O)(=O)c2ccc(C3=CCCC3)cc2O[C@H]1CN(C)C(=O)CC1CC1 was read as HIV Env fusion -9[16.7 µM], rRNA inh HTS -3 and ERp5 block 3.
For CCCCNC(=S)NCC(c1ccccc1)c1c[nH]c2ccccc12 (configuration not stated) the results were HIV Env fusion 7, PvdQ inh -13, rRNA inh HTS -49*, ERp5 block 3, FN deposition inh 8 and PDI turbidity 2.

Screens (PubChem BioAssay)
